# Source: publication PMC12257300 (RSC Advances, 2025)
# *: point of attachment. Fmoc = O=C(OCC1c2ccccc2-c2ccccc21)*
# Columns and labels:
# [1] = soft Fmoc-WWRR-NH2 based hydrogels; cited from earlier work
# [2] = Gelation by inverted tube test / minimum gelation concentration; assay type: physicochemical; conditions: 1 w/v% of sequence + 1 w/v% H-FQFQFK-NH2 in PBS
# Procedure, shortened: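 Gels formed by adding PBS to the peptide acetate salt in a tube, then repeated vortexing (1 min) and sonication (5 min), and resting overnight at room temperature before assessment.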
# [3] = Rheology, shear recovery experiment; assay type: physicochemical; conditions: 2 w/v% P4 biogel, shear strain 50%, 1 Hz, 25 °C
# Procedure, shortened: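 Hydrogel (350 μL) loaded on a 25 mm plate and rested 5 min. G′ and G′′ were recorded for 60 s at 1 Hz and 1% strain, then strain was raised to 50% for 30 s. The cycle was repeated 4 times under a 1 N normal force at 25 °C, in threefold.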
Substance,Gelation behavior of co-formulation with parent peptide (inverted tube test) [2],other results
Fmoc-WWRR-NH2,–,Storage modulus G′ of reported hydrogel [1]: ~100 Pa
"H-RRWWQFQFK-NH2 [P5, H-RRWWQFQFK-NH2]",self-supporting hydrogels,–
"H-RWRWQFQFK-NH2 [P4, H-RWRWQFQFK-NH2]",–,tan δ at increased shear strain [3]: 0.6
"H-WRWRFQFQFK-NH2 [P2, H-WRWRFQFQFK-NH2]",self-supporting hydrogels,–
